Data taken from ChEMBL document CHEMBL2062381, “Synthesis and in vitro evaluation of new chloroquine-chalcone hybrids against chloroquine-resistant strain of Plasmodium falciparum” (Bioorg Med Chem Lett, 2012).
Values after ≈ are worked out from the molar mass of the structure shown.

Columns and labels:
Plasmodium yoelii = assay: Inhibition of beta hematin formation in Plasmodium yoelii infected swiss mouse RBC after 16 hrs; format: functional, organism-based
Method in brief: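 Source material was plasma from male Swiss mice (15–20 g) inoculated with 1 × 10⁵ P. yoelii-infected RBCs. Blood was taken by cardiac puncture at 50% parasitemia into 2.0% citrate and centrifuged. The 1.0 mL mix held 100 mM sodium acetate pH 5.1, plasma, hemin substrate and compound at […]. It ran in triplicate for 16 h at 37 °C with rotary shaking. The washed β-hematin pellet was dissolved in NaOH and read at 400 nm. IC50 came from nonlinear regression.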

Plasmodium falciparum [1] = assay: Antimalarial activity against chloroquine-susceptible Plasmodium falciparum 3D7 after 72 hrs by SYBR Green-I based fluorescence assay; format: functional, organism-based; conditions: 3D7, 72 h
Method in brief: (§1)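 Asynchronous culture (>80% rings), 1.0% parasitized cell suspension at 0.8% parasitaemia, exposed to twofold serial dilutions of compound (DMSO stock 5 mg/mL). Incubated 72 h at 37 °C under 5% CO₂ in air. Lysis buffer with SYBR Green I added, then 1 h at 37 °C. Fluorescence read at 485/530 nm. IC₅₀ from logit regression of dose-response curves. Mean of three experiments in triplicate.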

[2] = Selectivity index, ratio of IC50 for african green monkey Vero cells to IC50 for Plasmodium falciparum; format: toxicity, cell-based; conditions: read-out: Ratio IC50
Method in brief: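 SI = CC50/IC50. CC50 was measured in Vero monkey kidney cells (C1008) by MTT after 72 h exposure to compound dilutions, using nonlinear regression. IC50 came from a 72 h SYBR Green I fluorescence assay in P. falciparum (1.0% parasitized cells, 0.8% parasitaemia, mostly ring stages, 37 °C, 5% CO2). Those values came from logit regression.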

Plasmodium falciparum [3] = assay: Antimalarial activity against chloroquine-resistant Plasmodium falciparum K1 after 72 hrs by SYBR Green-I based fluorescence assay; format: functional, organism-based; method in brief: as §1
[4] = Inhibition of hydrogen peroxide-mediated hemin decomposition assessed as remaining hemin level at 20 uM after 30 mins by […] (reference value: 43%); format: functional
Method in brief: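 Hemin (in 0.1 N NaOH) was mixed with BSA in 0.2 M sodium acetate pH 5.1 and compound, then equilibrated for 10 min at room temperature. The reaction was started with 20 mM H2O2 and ran 30 min at room temperature. Read-out was the decrease in Soret absorbance at 405 nm, reported as % hemin remaining. Controls used water instead of H2O2. Data are the mean of three experiments in triplicate.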

[5] = Plasmodium falciparum, K1, 72 h, read-out: IC50

## O=C(/C(=C/c1ccc(Cl)cc1Cl)Oc1ccc(/C=N/Nc2ccnc3cc(Cl)ccc23)cc1)c1ccc(Cl)cc1
Plasmodium yoelii
  IC50: 5.91 µg/mL (≈ 9.73 µM)
Plasmodium falciparum [1]
  IC50: 295 nM
[2]
  selectivity ratio: 560
Plasmodium falciparum [3]
  IC50: Not Active

## O=C(/C(=C/c1ccccc1)Oc1ccc(/C=N/Nc2ccnc3cc(Cl)ccc23)cc1)c1ccc(Cl)cc1
Plasmodium yoelii
  IC50: 5.66 µg/mL (≈ 10.5 µM)
Plasmodium falciparum [1]
  IC50: 78.8 nM
[2]
  selectivity ratio: 2360
Plasmodium falciparum [3]; [5]
  IC50: 110 nM

## COc1ccc(OC)c(/C=C(\Oc2ccc(/C=N/Nc3ccnc4cc(Cl)ccc34)cc2)C(=O)c2ccc(Cl)cc2)c1
Plasmodium yoelii
  IC50: 25 µg/mL (≈ 41.8 µM)
Plasmodium falciparum [1]
  IC50: 250 nM
[2]
  selectivity ratio: 669
Plasmodium falciparum [3]; [5]
  IC50: 125 nM

## CCN(CC)CCCC(C)Nc1ccnc2cc(Cl)ccc12 (configuration not stated) [CHLOROQUINE]
Plasmodium yoelii
  IC50: 3.75 µg/mL (≈ 11.7 µM)
[4]
  Activity: 65%

## O=C(/C(=C/c1cccc([N+](=O)[O-])c1)Oc1ccc(/C=N/Nc2ccnc3cc(Cl)ccc23)cc1)c1ccc(Cl)cc1
Plasmodium yoelii
  IC50: 5.72 µg/mL (≈ 9.8 µM)
Plasmodium falciparum [1]
  IC50: 128 nM
[2]
  selectivity ratio: 1340
Plasmodium falciparum [3]; [5]
  IC50: 315 nM

## Cc1ccc(/C=C(\Oc2ccc(/C=N/Nc3ccnc4cc(Cl)ccc34)cc2)C(=O)c2ccc(Cl)cc2)cc1
Plasmodium yoelii
  IC50: 5.58 µg/mL (≈ 10.1 µM)
Plasmodium falciparum [1]
  IC50: 112 nM
[2]
  selectivity ratio: 1620
Plasmodium falciparum [3]; [5]
  IC50: 97.9 nM

## COc1ccc(/C=C(\Oc2ccc(/C=N/Nc3ccnc4cc(Cl)ccc34)cc2)C(=O)c2ccc(Cl)cc2)c(OC)c1OC
Plasmodium yoelii
  IC50: 3.52 µg/mL (≈ 5.6 µM)
[4]
  Activity: 63%
Plasmodium falciparum [1]
  IC50: 124 nM
[2]
  selectivity ratio: 837
Plasmodium falciparum [3]; [5]
  IC50: 82.9 nM

## O=C(/C(=C/c1ccc(F)cc1)Oc1ccc(/C=N/Nc2ccnc3cc(Cl)ccc23)cc1)c1ccc(Cl)cc1
Plasmodium yoelii
  IC50: 15.6 µg/mL (≈ 28 µM)
Plasmodium falciparum [1]
  IC50: 29.1 nM
[2]
  selectivity ratio: 6200
Plasmodium falciparum [3]; [5]
  IC50: 102 nM

## O=C(/C(=C/c1ccc(F)cc1F)Oc1ccc(/C=N/Nc2ccnc3cc(Cl)ccc23)cc1)c1ccc(Cl)cc1
Plasmodium falciparum [1]
  IC50: 139 nM
[2]
  selectivity ratio: 1040
Plasmodium falciparum [3]; [5]
  IC50: 170 nM

## O=C(/C(=C/c1ccc([N+](=O)[O-])cc1)Oc1ccc(/C=N/Nc2ccnc3cc(Cl)ccc23)cc1)c1ccc(Cl)cc1
Plasmodium yoelii
  IC50: 12.8 µg/mL (≈ 21.9 µM)
Plasmodium falciparum [1]
  IC50: > 500 nM
Plasmodium falciparum [3]
  IC50: Not Active

## COc1cc(OC)c(OC)cc1/C=C(\Oc1ccc(/C=N/Nc2ccnc3cc(Cl)ccc23)cc1)C(=O)c1ccc(Cl)cc1
Plasmodium yoelii
  IC50: 10.6 µg/mL (≈ 16.9 µM)
Plasmodium falciparum [1]
  IC50: 90.5 nM
[2]
  selectivity ratio: 728
Plasmodium falciparum [3]; [5]
  IC50: 89.5 nM

## COc1ccc(/C=C(\Oc2ccc(/C=N/Nc3ccnc4cc(Cl)ccc34)cc2)C(=O)c2ccc(Cl)cc2)cc1
Plasmodium yoelii
  IC50: 17.6 µg/mL (≈ 31 µM)
Plasmodium falciparum [1]
  IC50: 48.1 nM
[2]
  selectivity ratio: 2050
Plasmodium falciparum [3]; [5]
  IC50: 96.9 nM

## O=C(/C(=C/c1ccoc1)Oc1ccc(/C=N/Nc2ccnc3cc(Cl)ccc23)cc1)c1ccc(Cl)cc1
Plasmodium yoelii
  IC50: 3.74 µg/mL (≈ 7.08 µM)
[4]
  Activity: 53%
Plasmodium falciparum [1]
  IC50: 57.3 nM
[2]
  selectivity ratio: 962
Plasmodium falciparum [3]; [5]
  IC50: 115 nM

## COc1cc(/C=C(\Oc2ccc(/C=N/Nc3ccnc4cc(Cl)ccc34)cc2)C(=O)c2ccc(Cl)cc2)cc(OC)c1OC
Plasmodium yoelii
  IC50: 10.8 µg/mL (≈ 17.2 µM)
Plasmodium falciparum [1]
  IC50: 95.3 nM
[2]
  selectivity ratio: 970
Plasmodium falciparum [3]; [5]
  IC50: 123 nM

## O=C(/C(=C/c1ccc(Cl)cc1)Oc1ccc(/C=N/Nc2ccnc3cc(Cl)ccc23)cc1)c1ccc(Cl)cc1
Plasmodium yoelii
  IC50: 8.38 µg/mL (≈ 14.6 µM)
Plasmodium falciparum [1]
  IC50: 145 nM
[2]
  selectivity ratio: 1210
Plasmodium falciparum [3]; [5]
  IC50: 199 nM

## COc1ccc(/C=C(\Oc2ccc(/C=N/Nc3ccnc4cc(Cl)ccc34)cc2)C(=O)c2ccc(Cl)cc2)cc1OC
Plasmodium yoelii
  IC50: 3.46 µg/mL (≈ 5.78 µM)
[4]
  Activity: 59%
Plasmodium falciparum [1]
  IC50: 84 nM
[2]
  selectivity ratio: 1440
Plasmodium falciparum [3]; [5]
  IC50: 97.8 nM

## O=C(COc1ccc(/C=N/Nc2ccnc3cc(Cl)ccc23)cc1)c1ccc(Cl)cc1
Plasmodium yoelii
  IC50: 16.4 µg/mL (≈ 36.4 µM)
Plasmodium falciparum [1]
  IC50: 36.7 nM
[2]
  selectivity ratio: 800
Plasmodium falciparum [3]; [5]
  IC50: 126 nM
